Test results published in article PMC11671551 (Cancer Chemotherapy and Pharmacology, 2024).
Where two headings read alike, the source gives them in different places.

Columns and labels:
[1] = assay type: in vivo, human; conditions: for Serum concentration, mean: trough
How it was run: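 mRCC patients recruited prospectively (March 2020–January 2022) on oral sunitinib, 2 weeks on/1 week off, with physician-set dose. Blood (5 mL) was drawn at outpatient visits 7–14 days into each cycle, 24 h post-dose or just before the next dose. It was spun at 1,500 ×g, 4 °C, 10 min, and the serum stored at -25 °C. Parent drug, N-desethyl and N-oxide were quantified by LC-MS/MS (LLOQ 2.5, 2.5, 0.1 ng/mL). Concentration/dose ratios were correlated with treatment duration by Pearson.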

[2] = Adverse events in mRCC patients receiving long-term sunitinib; assay type: in vivo, human
[3] = population pharmacokinetic analysis, patient weighing 100 kg; cited from earlier work
[4] = Pt1, maintenance dose 25 mg, 421–630 days after initiation
[5] = Pt1, maintenance dose 25 mg, 631–840 days after initiation
[6] = Pt1, maintenance dose 25 mg, 841–1050 days after initiation
[7] = Pt1, maintenance dose 25 mg, 1051–1260 days after initiation
[8] = Pt1, maintenance dose 25 mg, 1261–1470 days after initiation
[9] = Pt2, maintenance dose 25 mg, 631–840 days after initiation
[10] = Pt2, maintenance dose 25 mg, 841–1050 days after initiation
[11] = Pt3, maintenance dose 25 mg, 1051–1260 days after initiation
[12] = Pt3, maintenance dose 25 mg, 1261–1470 days after initiation
[13] = Pt3, maintenance dose 25 mg, 1471–1680 days after initiation
[14] = Pt3, maintenance dose 25 mg, 1681–1890 days after initiation
[15] = Pt4, maintenance dose 25 mg, 1891–2100 days after initiation
[16] = Pt5, maintenance dose 37.5 mg, 1261–1470 days after initiation
[17] = Pt5, maintenance dose 37.5 mg, 1471–1680 days after initiation
[18] = Pt5, maintenance dose 37.5 mg, 1681–1890 days after initiation
[19] = Pt6, maintenance dose 50 mg, 0–210 days after initiation
[20] = Pt6, maintenance dose 50 mg, 211–420 days after initiation
[21] = Pt6, maintenance dose 50 mg, 421–630 days after initiation
[22] = Pt7, maintenance dose 25 mg, 0–210 days after initiation
[23] = after follow-up, sunitinib C/D decreased group (n=3)
[24] = after follow-up, sunitinib C/D non-decreased group (n=4)
[25] = baseline, sunitinib C/D decreased group (n=3)
[26] = baseline, sunitinib C/D non-decreased group (n=4)
[27] = sunitinib C/D decreased group (n=3)
[28] = sunitinib C/D non-decreased group (n=4)

In the case of `CCNCCNC(=O)c1c(C)[nH]c(/C=C2\C(=O)Nc3ccc(F)cc32)c1C` [N-desethyl sunitinib], the “Pearson's correlation coefficient r between C/D ratio and treatment duration” value ([1]; Pt1) is reported as -0.282, the “Serum concentration, mean” value [1, 4] is reported as 9.0 ng/mL and the “Serum concentration, mean” value [1, 5] is reported as 11.0 ng/mL. The “Serum concentration, mean” value [1, 6] was 10.4 ng/mL, the “Serum concentration, mean” value [1, 7] was 9.6 ng/mL and the “Serum concentration, mean” value [1, 8] was 6.9 ng/mL. The “Pearson's correlation coefficient r between C/D ratio and treatment duration” value ([1]; Pt2) was -0.500, the “Serum concentration, mean” value [1, 9] was 22.7 ng/mL and the “Serum concentration, mean” value [1, 10] was 20.9 ng/mL. The “Serum concentration, mean” value [1, 11] was 13.2 ng/mL, the “Serum concentration, mean” value [1, 12] was 12.5 ng/mL and the “Serum concentration, mean” value [1, 13] was 15.5 ng/mL. For the same compound, the “Serum concentration, mean” value [1, 14] was 14.6 ng/mL, the “Serum concentration, mean” value [1, 15] was 11.0 ng/mL and the “Serum concentration, mean” value [1, 16] was 12.6 ng/mL. The “Serum concentration, mean” value [1, 17] was 12.1 ng/mL, the “Serum concentration, mean” value [1, 18] was 14.7 ng/mL and the “Serum concentration, mean” value [1, 19] was 30.4 ng/mL. The “Serum concentration, mean” value [1, 20] was 27.7 ng/mL, the “Serum concentration, mean” value [1, 21] was 30.4 ng/mL and the “Serum concentration, mean” value [1, 22] was 17.8 ng/mL. The “N-desethyl sunitinib/sunitinib concentration ratio, median (min–max)” value [1, 23] was 0.29 (0.26–0.63), the “N-desethyl sunitinib/sunitinib concentration ratio, median (min–max)” value [1, 24] was 0.30 (0.16–0.54) and the “N-desethyl sunitinib/sunitinib concentration ratio, median (min–max)” value [1, 25] was 0.28 (0.23–0.46). The “N-desethyl sunitinib/sunitinib concentration ratio, median (min–max)” value [1, 26] was 0.30 (0.19–0.44).

With `CC[N+]([O-])(CC)CCNC(=O)c1c(C)[nH]c(/C=C2\C(=O)Nc3ccc(F)cc32)c1C` [Sunitinib N-oxide, sunitinib N-oxide] the “Pearson's correlation coefficient r between C/D ratio and treatment duration” value ([1]; Pt1) was -0.756, the “Serum concentration, mean” value [1, 4] was 0.68 ng/mL and the “Serum concentration, mean” value [1, 5] was 0.59 ng/mL. For the same compound, the “Serum concentration, mean” value [1, 6] was 0.40 ng/mL, the “Serum concentration, mean” value [1, 7] was 0.29 ng/mL and the “Serum concentration, mean” value [1, 8] was 0.10 ng/mL. The “Pearson's correlation coefficient r between C/D ratio and treatment duration” value ([1]; Pt2) was -0.838, the “Serum concentration, mean” value [1, 9] was 1.10 ng/mL and the “Serum concentration, mean” value [1, 10] was 0.71 ng/mL. The “Serum concentration, mean” value [1, 11] was 0.99 ng/mL, the “Serum concentration, mean” value [1, 12] was 0.58 ng/mL and the “Serum concentration, mean” value [1, 13] was 0.53 ng/mL. The “Serum concentration, mean” value [1, 14] was 0.32 ng/mL, the “Serum concentration, mean” value [1, 15] was 1.35 ng/mL and the “Serum concentration, mean” value [1, 16] was 0.56 ng/mL. For the same compound, the “Serum concentration, mean” value [1, 17] was 0.57 ng/mL, the “Serum concentration, mean” value [1, 18] was 0.36 ng/mL and the “Pearson's correlation coefficient r between C/D ratio and treatment duration” value ([1]; Pt6) was -0.752. The “Serum concentration, mean” value [1, 19] was 0.56 ng/mL, the “Serum concentration, mean” value [1, 20] was 0.55 ng/mL and the “Serum concentration, mean” value [1, 21] was 0.17 ng/mL. For the same compound, the “Serum concentration, mean” value [1, 22] was 0.24 ng/mL, the “Sunitinib N-oxide/sunitinib concentration ratio, median (min–max)” value [1, 23] was 0.004 (0.004–0.009) and the “Sunitinib N-oxide/sunitinib concentration ratio, median (min–max)” value [1, 24] was 0.006 (0.004–0.029). For the same compound, the “Sunitinib N-oxide/sunitinib concentration ratio, median (min–max)” value [1, 25] was 0.013 (0.010–0.021) and the “Sunitinib N-oxide/sunitinib concentration ratio, median (min–max)” value [1, 26] was 0.016 (0.014–0.026).

For `CCN(CC)CCNC(=O)c1c(C)[nH]c(/C=C2\C(=O)Nc3ccc(F)cc32)c1C` [Sunitinib, sunitinib, reference compound], the “Pearson's correlation coefficient r between C/D ratio and treatment duration” value ([1]; Pt1) was -0.608, the “Serum concentration, mean” value [1, 4] was 44.0 ng/mL and the “Serum concentration, mean” value [1, 5] was 48.3 ng/mL. The “Serum concentration, mean” value [1, 6] was 41.2 ng/mL, the “Serum concentration, mean” value [1, 7] was 33.1 ng/mL and the “Serum concentration, mean” value [1, 8] was 26.2 ng/mL. The “Pearson's correlation coefficient r between C/D ratio and treatment duration” value ([1]; Pt2) was -0.555, the “Serum concentration, mean” value [1, 9] was 86.7 ng/mL and the “Serum concentration, mean” value [1, 10] was 73.5 ng/mL. For the same compound, the “Serum concentration, mean” value [1, 11] was 59.5 ng/mL, the “Serum concentration, mean” value [1, 12] was 54.9 ng/mL and the “Serum concentration, mean” value [1, 13] was 64.1 ng/mL. The “Serum concentration, mean” value [1, 14] was 54.1 ng/mL, the “Serum concentration, mean” value [1, 15] was 54.5 ng/mL and the “Serum concentration, mean” value [1, 16] was 42.2 ng/mL. The “Serum concentration, mean” value [1, 17] was 44.7 ng/mL, the “Serum concentration, mean” value [1, 18] was 39.4 ng/mL and the “Pearson's correlation coefficient r between C/D ratio and treatment duration” value ([1]; Pt6) was -0.590. The “Serum concentration, mean” value [1, 19] was 71.0 ng/mL, the “Serum concentration, mean” value [1, 20] was 65.8 ng/mL and the “Serum concentration, mean” value [1, 21] was 37.5 ng/mL. The “Serum concentration, mean” value [1, 22] was 31.1 ng/mL, the “Patients with grade 2 or higher anorexia” value ([2]; all 7 patients, five patients) was 71.4% and the “Patients with anorexia (any grade)” value ([2]; all 7 patients, six patients) was 85.7%. For the same compound, the “Anorexia Grade 0, number of patients” value [2, 27] was 1 n, the “Anorexia Grade 1, number of patients” value [2, 27] was 0 n and the “Anorexia Grade 2, number of patients” value [2, 27] was 1 n. The “Anorexia Grade 3, number of patients” value [2, 27] was 1 n, the “Diarrhea Grade 0, number of patients” value [2, 27] was 2 n and the “Diarrhea Grade 1, number of patients” value [2, 27] was 1 n. The “Anorexia Grade 0, number of patients” value [2, 28] was 0 n, the “Anorexia Grade 1, number of patients” value [2, 28] was 1 n and the “Anorexia Grade 2, number of patients” value [2, 28] was 2 n. For the same compound, the “Anorexia Grade 3, number of patients” value [2, 28] was 1 n, the “Diarrhea Grade 0, number of patients” value [2, 28] was 2 n and the “Diarrhea Grade 1, number of patients” value [2, 28] was 2 n. For the same compound, the “Maximum variation in Vd/F” value [3] was 14%.
